From paper PMC6697619 (Cell chemical biology, 2019)
Where “and” joins values, the source holds several entries; their conditions need not be identical. Identical values can stand only once. Entries after “also recorded” stand apart in the source; their conditions may differ. Like-named read-outs stand apart in the source and are kept apart here.

Legend:
[1] = tested on: HCT-116 colorectal cancer cells; experiment: XTT cell viability assay, HCT-116; assay type: cell-based, human; conditions: for GI50: read-out: GI50 HCT-116
[2] = tested on: normal colon cells (CoN, ATCC CRL-1790); experiment: XTT cell viability assay, normal colon cells; assay type: cell-based, human; conditions: read-out: GI50 normal colon
tRNA (Lys,3) = experiment: DSF specificity screen, tRNA; assay type: binding; conditions: 5 μM compound, up to 5-fold molar excess
Method in brief: (§1)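 Thermal melt by DSF with SYBR Green: each RNA was exposed to 5 μM test compound and its Tm was determined. Melts were run continuously up to 99°C at 0.09°C/s, with 5 acquisitions per °C and 0.75 s integration. Tm was taken as the half-denatured temperature from a 4PL sigmoidal fit of fluorescence against temperature.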

HIV TAR = experiment: DSF specificity screen, HIV TAR; assay type: binding; conditions: 5 μM compound, up to 5-fold molar excess
Method in brief: as §1

pre-miR-638 = experiment: DSF specificity screen, pre-miR-638; assay type: binding; conditions: 5 μM compound, up to 5-fold molar excess
Method in brief: as §1

pre-miR-21 [3] = experiment: Differential scanning calorimetry; assay type: binding; conditions: 30 μM pre-miR-21, 300 μM bPGN
Method in brief: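 Pre-miR-21 (30 μM), with or without 300 μM test compound, in 0.25 mM Tris-HCl pH 7.5, 0.25 mM NaCl and 1.5% DMSO, degassed. The cell was pressurised to 30 psi and run through 8 alternating up/down scans at 60°C/hr with a 16 s filter. The first up scan was subtracted, the baseline corrected, and the data fitted to a non-2-state unfolding model to give Tm and enthalpy for each transition.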

miR-21 = experiment: RT-qPCR of miR-21 expression in HCT-116 cells; assay type: cell-based, human; conditions: 50 nM, within 2 hours post-treatment
Method in brief: (§2)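 HCT-116 cells at 50–60% confluence were given 50 nM test compound, and RNA was extracted at time points from 0 to 24 h. miRNAs were quantified by RT-qPCR with LNA primers: 95°C 10 min, then 45 cycles of 95°C 10 s, 60°C 1 min and 95°C 10 s. U6 snRNA served as reference and UniSp6 as spike-in control; run in triplicate.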

[4] = tested on: miRs -1246, -203a-3p, -200b-3p, -361; experiment: RT-qPCR of other miRs in HCT-116 cells; assay type: cell-based, human; conditions: 50 nM, 0-24 h
Method in brief: as §2

pre-miR-21 [5] = experiment: RT-qPCR of pre-miR-21 expression in HCT-116 cells; assay type: cell-based, human; conditions: 50 nM, up to 24 hours post-treatment
[6] = biological target: Dicer-mediated processing of pre-miR-21 (Homo sapiens, UniProt Q9UPY3); experiment: Dicer processing assay; assay type: biochemical; conditions: for shift in Tm in the presence of Dicer: vs DMSO only control
Chain of Dicer-mediated processing of pre-miR-21 (Q9UPY3 whole entry): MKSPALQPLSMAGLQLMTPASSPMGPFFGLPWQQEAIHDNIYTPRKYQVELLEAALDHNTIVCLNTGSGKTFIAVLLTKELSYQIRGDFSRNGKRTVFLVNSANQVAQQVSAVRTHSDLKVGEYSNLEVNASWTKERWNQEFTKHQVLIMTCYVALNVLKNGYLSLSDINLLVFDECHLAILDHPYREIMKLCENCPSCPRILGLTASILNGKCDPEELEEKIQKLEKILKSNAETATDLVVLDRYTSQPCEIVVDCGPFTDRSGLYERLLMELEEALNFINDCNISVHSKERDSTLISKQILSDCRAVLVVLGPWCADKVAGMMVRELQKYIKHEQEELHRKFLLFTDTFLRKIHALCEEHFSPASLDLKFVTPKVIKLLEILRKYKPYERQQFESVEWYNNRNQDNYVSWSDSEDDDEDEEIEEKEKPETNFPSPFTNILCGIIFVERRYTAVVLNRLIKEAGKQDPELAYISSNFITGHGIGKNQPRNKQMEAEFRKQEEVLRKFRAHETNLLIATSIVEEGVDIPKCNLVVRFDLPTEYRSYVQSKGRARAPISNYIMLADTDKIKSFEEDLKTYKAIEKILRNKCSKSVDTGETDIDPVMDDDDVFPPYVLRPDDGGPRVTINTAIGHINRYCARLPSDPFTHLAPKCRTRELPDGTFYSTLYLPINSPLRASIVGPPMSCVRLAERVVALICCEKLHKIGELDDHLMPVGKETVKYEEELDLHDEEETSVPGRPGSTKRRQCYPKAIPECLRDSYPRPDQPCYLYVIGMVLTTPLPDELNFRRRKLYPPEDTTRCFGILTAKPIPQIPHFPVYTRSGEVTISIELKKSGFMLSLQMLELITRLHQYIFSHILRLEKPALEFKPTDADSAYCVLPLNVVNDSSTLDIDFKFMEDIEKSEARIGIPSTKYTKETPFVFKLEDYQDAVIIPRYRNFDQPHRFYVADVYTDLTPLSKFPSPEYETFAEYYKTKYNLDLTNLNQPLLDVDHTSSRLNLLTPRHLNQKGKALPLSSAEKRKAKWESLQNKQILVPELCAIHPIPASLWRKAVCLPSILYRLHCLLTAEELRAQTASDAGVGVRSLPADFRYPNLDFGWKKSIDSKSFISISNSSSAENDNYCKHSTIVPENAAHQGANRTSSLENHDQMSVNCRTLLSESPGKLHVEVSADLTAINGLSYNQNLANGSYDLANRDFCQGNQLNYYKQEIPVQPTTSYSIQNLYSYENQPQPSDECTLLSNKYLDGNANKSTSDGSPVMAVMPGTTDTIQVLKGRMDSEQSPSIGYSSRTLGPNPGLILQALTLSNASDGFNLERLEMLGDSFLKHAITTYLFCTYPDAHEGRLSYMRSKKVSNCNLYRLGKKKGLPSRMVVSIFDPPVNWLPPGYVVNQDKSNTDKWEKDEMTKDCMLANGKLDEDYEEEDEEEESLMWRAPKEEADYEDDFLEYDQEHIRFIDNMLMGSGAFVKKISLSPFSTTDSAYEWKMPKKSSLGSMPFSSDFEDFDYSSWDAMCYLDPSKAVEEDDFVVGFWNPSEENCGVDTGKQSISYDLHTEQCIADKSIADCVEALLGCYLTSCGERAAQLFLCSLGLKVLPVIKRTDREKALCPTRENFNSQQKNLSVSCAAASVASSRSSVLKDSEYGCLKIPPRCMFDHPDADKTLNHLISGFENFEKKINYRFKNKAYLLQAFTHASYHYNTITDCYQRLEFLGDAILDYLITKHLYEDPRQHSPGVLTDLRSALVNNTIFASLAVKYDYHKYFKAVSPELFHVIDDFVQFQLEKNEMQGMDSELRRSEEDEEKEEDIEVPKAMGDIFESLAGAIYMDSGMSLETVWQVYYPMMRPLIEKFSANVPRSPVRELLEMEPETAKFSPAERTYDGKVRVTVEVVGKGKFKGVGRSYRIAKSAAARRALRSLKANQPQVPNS

PDCD4 = experiment: RT-qPCR of PDCD4 transcript in HCT-116 cells; assay type: cell-based, human
PTEN = experiment: RT-qPCR of PTEN transcript in HCT-116 cells; assay type: cell-based, human
Pdcd4 and PTEN = experiment: Western blot of Pdcd4 and PTEN protein in HCT-116 cells; assay type: cell-based, human; conditions: 50 nM, within 24 hours post-treatment
Method in brief: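 HCT-116 cells treated with 50 nM test compound were harvested at 0–36 h. Lysates were TCA/acetone precipitated, redissolved in 8 M urea, and 20 μg protein per lane was separated on 4–12% Bis-Tris gels, then dry-transferred to PVDF. Blots were probed with mouse anti-PDCD4 or anti-PTEN plus rabbit anti-GAPDH (internal control) and detected with IR-dye secondaries.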

pre-miR-21 [7] = experiment: Differential scanning fluorimetry; assay type: binding; conditions: titration up to 20-25 μM
pre-miR-21 [8] = experiment: Fluorescence displacement assay; assay type: binding; conditions: data not shown
[9] = XTT, ATCC CRL-1790, 24 hours post-treatment

1,5-bis[3-(2-hydroxyethylamino)propylamino]anthracene-9,10-dione hydrochloride [Compound 6]
GI50 HCT-116 in words ([1]; XTT, 24 hours post-treatment): high nanomolar
GI50 ([1]; XTT, 24 hours post-treatment): 3200 ± 600 nM
GI50 [2, 9]: 1100 ± 800 nM

CCCC[C@H]1CCCCCCc2[nH]c(/C=C3\N=CC(c4ccc[nH]4)=C3OC)cc21 [Compound 1, butylcycloheptyl prodiginine]
reduction of cell number ([1]; 0.05 μM, 24-hours post-treatment): 55%
cell death ([1]; concentration > 0.5 μM, 24 h): complete cell death
GI50 ([1]; XTT, 24 hours post-treatment): 35 ± 3 nM
IC50 ([1]; read-out: cellular growth inhibitory activity, HCT-116, as restated in text): 35 nM and ~35 nM
GI50 [2, 9]: ≥ 10000 nM
Tm change of tRNA (Lys,3) (tRNA (Lys,3)): did not significantly change the Tm
Tm change of HIV TAR (HIV TAR): did not significantly change the Tm
Tm change of pre-miR-638 (pre-miR-638): did not significantly change the Tm; also recorded: no Tm shift was observed
DSC thermal transition Tm1 of pre-miR-21 in the presence of compound (pre-miR-21 [3]): 42.3 °C
DSC thermal transition Tm2 of pre-miR-21 in the presence of compound (pre-miR-21 [3]): 68.0 °C
reduction of miR-21 levels (miR-21): ~ 80%
reduction of expression level of the other tested miRs [4]: ≤ 30%
pre-miR-21 expression level (pre-miR-21 [5]): did not significantly change
shift in Tm in the presence of Dicer ([6]; 50 μM compound, DSF): −2.8 °C
shift in Tm in the presence of Dicer ([6]; 100 μM compound, DSF): −0.6 °C
inhibition of Dicer processing of pre-miR-21, gel shift ([6]; 50 and 100 μM, 10U Dicer per 10 μM pre-miR-21): dose dependent inhibition of Dicer processing
Tm of pre-miR-21 under Dicer reaction conditions ([6]; in the presence of 10 μM compound, DSF): 62.2 °C
PDCD4 transcript upregulation (PDCD4; by 8 hours post-treatment): 2 fold
PDCD4 transcript upregulation (PDCD4; by 36 hours post-treatment): 2 – 4 fold
PTEN transcript upregulation (PTEN; by 8 hours post-treatment): 2 fold
PTEN transcript upregulation (PTEN; by 36 hours post-treatment): 2 – 4 fold
Pdcd4 and PTEN protein levels (Pdcd4 and PTEN): time dependent increase

COC1=CC(c2cc3ccccc3[nH]2)=N/C1=C\c1[nH]c(C)cc1C [Compound 2, obatoclax, reference compound]
GI50 ([1]; Homo sapiens, HCT-116, 24 h): 100 ± 10 nM
GI50 ([2]; Homo sapiens, 24 h): ≥ 10000 nM

CCCCCC1=C/C(=C/c2[nH]c(-c3ccc[nH]3)cc2OC)N=C1C [Compound 3, prodigiosin, reference compound]
GI50 ([1]; Homo sapiens, HCT-116, 24 h): 240 ± 40 nM
GI50 ([2]; Homo sapiens, 24 h): ≥ 10000 nM

CC[C@@]1(O)C[C@H](O[C@H]2C[C@H](N(C)C)[C@H](O)[C@H](C)O2)c2c(cc3c(c2O)C(=O)c2c(O)cccc2C3=O)[C@H]1C(=O)OC [Compound 4, aklavin]
GI50 HCT-116 in words ([1]; XTT, 24 hours post-treatment): high nanomolar
GI50 ([1]; XTT, 24 hours post-treatment): 570 ± 60 nM
GI50 [2, 9]: 1700 ± 400 nM

COc1cc2c3c4c1Oc1cc5c(cc1O4)[C@@H](Cc1ccc(O)c(c1)Oc1ccc(cc1)C[C@@H]3N(C)CC2)N(C)CC5 [Compound 5, trigilletine]
GI50 ([1]; Homo sapiens, HCT-116, 24 h): 3500 ± 500 nM
GI50 HCT-116 in words ([1]; XTT, 24 hours post-treatment): high nanomolar
GI50 ([2]; Homo sapiens, 24 h): 1000 ± 200 nM

CN1CCCC2C(c3ccccc3)C(C3=NCCCC3)C(c3ccccc3)CC21 (stereo not drawn) [Compound 7, Lobinaline]
GI50 ([1]; XTT, 24 hours post-treatment): ≥ 10000 nM
GI50 [2, 9]: > 10000 nM

C[C@@H](N)C(=O)N[C@H]1CO[C@H](O)[C@H](N)[C@H]1O [Compound 8, prumycin]
GI50 ([1]; XTT, 24 hours post-treatment): ≥ 10000 nM
GI50 [2, 9]: 5100 ± 100 nM

COc1cc2c3c(cc4ccccc4c3c1OC)N(C)CC2 [Compound 9, dehydronuciferin]
GI50 ([1]; XTT, 24 hours post-treatment): ≥ 10000 nM
GI50 [2, 9]: > 10000 nM

O=c1[nH]cc(F)c(=O)[nH]1 [Compound 10, 5-fluorouracil, reference compound]
GI50 ([1]; Homo sapiens, HCT-116, 24 h): 720 ± 20 nM
GI50 ([2]; Homo sapiens, 24 h): 2000 ± 200 nM

CC1(C)CCC(c2ccc(Cl)cc2)=C(CN2CCN(c3ccc(C(=O)NS(=O)(=O)c4ccc(N[C@H](CCN5CCOCC5)CSc5ccccc5)c(S(=O)(=O)C(F)(F)F)c4)cc3)CC2)C1 [Navitoclax]
interaction with pre-miR-21 in DSF (pre-miR-21 [7]): no significant interaction
apparent binding affinity (Kd app) (pre-miR-21 [8]): did not show apparent binding affinity
